The text below walks through data of ChEMBL document CHEMBL1152292, “Biarylpyrazolyl oxadiazole as potent, selective, orally bioavailable cannabinoid-1 receptor antagonists for the treatment of obesity” (J Med Chem, 2008).

Where only a bound is given, the exact number is not on record here.

Experiment [1] concerns the target Cannabinoid receptor 1 (Rattus norvegicus, UniProt P20272). In words: Displacement of [3H]CP-55940 from CB1 receptor in Sprague-Dawley rat cerebellum by liquid scintillation spectrometry. The procedure, abridged: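 Cerebella from male rats (200-300 g) homogenized in TME buffer (50 mM Tris-HCl, 1 mM EDTA, 3 mM MgCl2, pH 7.4), centrifuged 48000g 30 min at 4 °C. About 10 µg membrane incubated with radioligand and varied test concentrations in TME plus 0.5% fatty-acid-free BSA, 1 h at 30 °C. Filtered through PEI-soaked GF/B filters. […] IC50 by nonlinear regression, triplicates, three independent experiments.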
For orientation: In a radioligand displacement assay an active substance lowers the binding of a labelled ligand.

Experiment [2] is described as follows: Selectivity ratio of IC50 for human CB2 receptor to IC50 for Sprague-Dawley rat CB1 receptor. The procedure, abridged: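 Ratio of CB2 IC50 to CB1 IC50. Both come from radioligand competition on membranes incubated 1 h at 30 °C in TME/0.5% BSA: rat cerebellar membranes for CB1, human CB2-transfected CHO K-1 membranes for CB2. IC50 by nonlinear regression from three independent triplicate experiments.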

Experiment [3] has as its target Cannabinoid receptor 2 (Homo sapiens, UniProt P34972). In words: Displacement of [3H]WIN-55212-2 from human CB2 receptor expressed in CHOK1 cells by liquid scintillation spectrometry. The class given is cell-based, CHO-K1. The procedure, abridged:
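Membranes from CHO K-1 cells transfected with human CB2, prepared as for cerebellum. About 10 µg membrane incubated with radioligand and varied test concentrations in TME buffer plus 0.5% fatty-acid-free BSA, 1 h at 30 °C. Filtered through PEI-soaked GF/B filters. Nonspecific binding defined with 1 µM WIN55,212-2. IC50 by nonlinear regression, triplicates, three independent experiments.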

Experiment [4] deals with Mus musculus. As to the kind of experiment: Reduction in body weight in diet-induced obese C57BL/6J mouse model at 10 mg/kg, po after 14 days. Type of experiment: functional. Also noted: scale not given: the % may be the effect or the level left. The procedure, abridged:
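Male C57BL/6J DIO mice over 38 g, singly housed on a 12 h/12 h light/dark cycle with free access to food and water, habituated at least 7 days, tested during the light period. Compound dissolved fresh daily in deionized water with 10% DMSO, given orally at 10 mL/kg daily for 14 days. Vehicle controls n=5, treated groups n=6. Body weight recorded daily.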

Cannabinoid receptor 2, sequence (P34972 whole entry): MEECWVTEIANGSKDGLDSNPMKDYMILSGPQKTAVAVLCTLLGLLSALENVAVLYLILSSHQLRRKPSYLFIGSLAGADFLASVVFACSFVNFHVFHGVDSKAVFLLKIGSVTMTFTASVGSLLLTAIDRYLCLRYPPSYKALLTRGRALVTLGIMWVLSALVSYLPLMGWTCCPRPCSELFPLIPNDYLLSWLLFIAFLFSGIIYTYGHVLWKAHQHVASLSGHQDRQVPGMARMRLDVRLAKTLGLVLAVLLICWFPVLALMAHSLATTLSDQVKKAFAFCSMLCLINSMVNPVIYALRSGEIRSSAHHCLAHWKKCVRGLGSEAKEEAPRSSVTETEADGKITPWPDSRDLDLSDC
Cannabinoid receptor 1, sequence (P20272 whole entry): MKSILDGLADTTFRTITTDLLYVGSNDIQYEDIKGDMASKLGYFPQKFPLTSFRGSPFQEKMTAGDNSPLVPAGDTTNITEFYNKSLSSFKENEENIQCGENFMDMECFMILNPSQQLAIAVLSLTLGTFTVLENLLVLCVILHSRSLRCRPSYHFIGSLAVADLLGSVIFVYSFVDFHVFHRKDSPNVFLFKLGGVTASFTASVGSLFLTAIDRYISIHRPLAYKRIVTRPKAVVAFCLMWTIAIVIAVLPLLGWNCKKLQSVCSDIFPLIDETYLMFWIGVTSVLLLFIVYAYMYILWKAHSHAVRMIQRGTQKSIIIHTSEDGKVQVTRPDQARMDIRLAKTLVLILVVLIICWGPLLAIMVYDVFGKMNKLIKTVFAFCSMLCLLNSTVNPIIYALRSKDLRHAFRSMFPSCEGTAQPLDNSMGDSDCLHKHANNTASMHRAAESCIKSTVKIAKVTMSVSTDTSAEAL

Turning to `Cc1c(-c2nnc(Cc3ccccn3)o2)nn(-c2ccc(Cl)cc2Cl)c1-c1ccc(Cl)cc1`, in experiment [1], the IC50 – broadly, the midpoint of a concentration-inhibition curve – stood at 0.0519 µM.
Still for that read-out and setting: then `CCCCC(C)c1nnc(-c2nn(-c3ccc(Cl)cc3Cl)c(-c3ccc(Cl)cc3)c2C)o1` (stereo unspecified), with 0.0151 µM.
With `CC1(c2nnc(-c3nn(-c4ccc(Cl)cc4Cl)c(-c4ccc(Cl)cc4)c3Cn3cncn3)o2)CC1`, the values for the IC50 in experiment [1] and in experiment [3] were 0.00198 µM and 0.954 µM, respectively. Moreover, in experiment [2], the Ratio IC50 amounted to 482.
In the same order, the values of `CC(C)(C)c1nnc(-c2nn(-c3ccc(Cl)cc3Cl)c(-c3ccc(Cl)cc3)c2C2CC2)o1` are 0.0303 µM, 3.32 µM and 110.
The matching figures for `CCc1c(-c2nnc(C(C)(C)C)o2)nn(-c2ccc(Cl)cc2Cl)c1-c1ccc(Cl)cc1`: 0.00657 µM, 2.33 µM and 355.
Turning to `CCC(C)c1nnc(-c2nn(-c3ccc(Cl)cc3Cl)c(-c3ccc(Cl)cc3)c2C)o1` (stereo unspecified), the IC50 in experiment [1] was 0.0104 µM.
Turning to `Cc1ccc(C2(c3nnc(-c4nn(-c5ccc(Cl)cc5Cl)c(-c5ccc(Cl)cc5)c4Cn4cncn4)o3)CC2)cc1`, the IC50 in experiment [1] was found to be 0.00109 µM; in experiment [3] it was 1.24 µM. The Ratio IC50 in experiment [2] worked out at 1140.
In the same order, the values of `CC(C)(C)c1nnc(-c2nn(-c3ccc(Cl)cc3Cl)c(-c3ccc(Cl)cc3)c2Cn2ncnn2)o1` are 0.00337 µM, 0.68 µM and 202.
The matching figures for `CC1(c2nnc(-c3nn(-c4ccc(Cl)cc4Cl)c(-c4ccc(Br)cc4)c3Cn3cncn3)o2)CC1`: 0.00281 µM, 0.407 µM and 145.
Take `CCCCc1nnc(-c2nn(-c3ccc(Cl)cc3Cl)c(-c3ccc(Cl)cc3)c2C)o1`: in experiment [1], the half-inhibitory concentration (IC50) was determined as 0.035 µM.
On the same count and under the same terms, for `Cc1c(-c2nnc(C(C)C)o2)nn(-c2ccc(Cl)cc2Cl)c1-c1ccc(Cl)cc1` the value was 0.025 µM.
Consider `Clc1ccc(C2(c3nnc(-c4nn(-c5ccc(Cl)cc5Cl)c(-c5ccc(Br)cc5)c4Cn4cncn4)o3)CC2)cc1`, for which the IC50 in experiment [1] came to 0.00057 µM; in experiment [3], 1.05 µM. Also, in experiment [2], the Ratio IC50 turned out to be 1840.
The matching figures for `Clc1ccc(-n2nc(-c3nnc(C4(c5ccccc5)CC4)o3)c(Cn3cncn3)c2-c2ccc(Br)cc2)c(Cl)c1`: 0.00096 µM, 0.242 µM and 252.
For the compound `Cc1c(-c2nnc(C3(C(F)(F)F)CC3)o2)nn(-c2ccc(Cl)cc2Cl)c1-c1ccc(Cl)cc1`, the Activity in experiment [4] is reported as 22.8%.
For the compound `CCCCCc1nnc(-c2nn(-c3ccc(Cl)cc3Cl)c(-c3ccc(Cl)cc3)c2C)o1`, in experiment [1], the IC50 amounted to 0.0718 µM.
For the compound `Cc1c(-c2nnc(C(C)(C)C)o2)nn(-c2ccc(Cl)cc2Cl)c1-c1ccc(Cl)cc1`, the IC50 is 0.00759 µM in experiment [1] and 1.41 µM in experiment [3]. Moreover, the Ratio IC50 in experiment [2] was 186.
The matching figures for `CC(C)c1c(-c2nnc(C(C)(C)C)o2)nn(-c2ccc(Cl)cc2Cl)c1-c1ccc(Cl)cc1`: 0.018 µM, 2.82 µM and 157.
In the case of `CCCCC(C)(C)c1nnc(-c2nn(-c3ccc(Cl)cc3Cl)c(-c3ccc(Cl)cc3)c2C)o1`, the IC50 in experiment [1] came out at 0.0147 µM.
Still for that read-out and setting: then `CCCc1nnc(-c2nn(-c3ccc(Cl)cc3Cl)c(-c3ccc(Cl)cc3)c2C)o1`, with 0.16 µM; and `CCC(CC)c1nnc(-c2nn(-c3ccc(Cl)cc3Cl)c(-c3ccc(Cl)cc3)c2C)o1`, with 0.0317 µM.
Consider `CC(C)(C)c1nnc(-c2nn(-c3ccc(Cl)cc3Cl)c(-c3ccc(Cl)cc3)c2CO)o1`, for which the IC50 in experiment [1] came to 0.0146 µM; in experiment [3] it was 1.81 µM. In experiment [2], the Ratio IC50 was found to be 124.
The matching figures for `COC(=O)NC(C)c1c(-c2nnc(C(C)(C)C)o2)nn(-c2ccc(Cl)cc2Cl)c1-c1ccc(Cl)cc1` (stereo unspecified): 0.009 µM, over 10 µM and over 1110.
The compound `Cc1c(-c2nnc(C3CCC3)o2)nn(-c2ccc(Cl)cc2Cl)c1-c1ccc(Cl)cc1` gave an IC50 in experiment [1] of 0.0131 µM.
On the same count and under the same terms, then `Cc1c(-c2nnc(-c3ccccc3)o2)nn(-c2ccc(Cl)cc2Cl)c1-c1ccc(Cl)cc1`, with 0.281 µM.
On to `Cc1ccc(C2(c3nnc(-c4nn(-c5ccc(Cl)cc5Cl)c(-c5ccc(Br)cc5)c4Cn4cncn4)o3)CC2)cc1`, for which the IC50 in experiment [1] is 0.00134 µM; in experiment [3], 0.579 µM. Moreover, in experiment [2], the Ratio IC50 is 432.
In experiment [1], `Cc1c(-c2nnc(Cc3ccccc3)o2)nn(-c2ccc(Cl)cc2Cl)c1-c1ccc(Cl)cc1` registered an IC50 of 0.0192 µM.
As for `Cc1c(-c2nnc(C3CCCCCC3)o2)nn(-c2ccc(Cl)cc2Cl)c1-c1ccc(Cl)cc1`, the IC50 in experiment [1] came to 0.0265 µM.
On the same count and under the same terms, then `Cc1c(-c2nnc(C3CCCCC3)o2)nn(-c2ccc(Cl)cc2Cl)c1-c1ccc(Cl)cc1`, with 0.012 µM; and `Cc1c(-c2nnc(C(C)(C)c3ccccc3)o2)nn(-c2ccc(Cl)cc2Cl)c1-c1ccc(Cl)cc1`, with 0.00842 µM; and `Cc1c(-c2nnc(C(C)c3ccccc3)o2)nn(-c2ccc(Cl)cc2Cl)c1-c1ccc(Cl)cc1` (stereo unspecified), with 0.0109 µM.
Take `CCC(C)(C)c1nnc(-c2nn(-c3ccc(Cl)cc3Cl)c(-c3ccc(Cl)cc3)c2C)o1`: in experiment [1], the IC50 amounted to 0.0104 µM.
`CCCc1c(-c2nnc(C(C)(C)C)o2)nn(-c2ccc(Cl)cc2Cl)c1-c1ccc(Cl)cc1`: the IC50 in experiment [1] is 0.0335 µM; in experiment [3] it was over 10 µM. Besides, the Ratio IC50 in experiment [2] was over 299.
In turn, `C[C@H](NC(=O)C(C)(C)Oc1ccc(C(F)(F)F)cn1)[C@@H](Cc1ccc(Cl)cc1)c1cccc(C#N)c1` [TARANABANT] showed an IC50 in experiment [1] of 0.00086 µM.
`FC(F)(F)C1(c2nnc(-c3nn(-c4ccc(Cl)cc4Cl)c(-c4ccc(Br)cc4)c3Cn3cncn3)o2)CC1`: the IC50 was determined as 0.00093 µM in experiment [1] and 0.948 µM in experiment [3]. For the same compound, in experiment [2], the Ratio IC50 is 1020. Also, in experiment [4], the Activity was determined as 29.3%.
In experiment [1], `CC(C)(C)c1nnc(-c2nn(-c3ccc(Cl)cc3Cl)c(-c3ccc(Cl)cc3)c2C(=O)O)o1` displayed an IC50 of over 10 µM.
As for `FC(F)(F)C1(c2nnc(-c3nn(-c4ccc(Cl)cc4Cl)c(-c4ccc(Cl)cc4)c3Cn3cncn3)o2)CC1`, the concentration for half-maximal inhibition (IC50) in experiment [1] was found to be 0.00151 µM; in experiment [3] it was 1.75 µM. Besides, the Ratio IC50 in experiment [2] is 1160. This compound showed an Activity in experiment [4] of 29.5%.
On to `Cc1c(-c2nnc(C(C)(C)c3ccc(Cl)cc3)o2)nn(-c2ccc(Cl)cc2Cl)c1-c1ccc(Cl)cc1`, for which, in experiment [1], the IC50 came out at 0.00478 µM.
